# High-throughput results as filed in PubChem BioAssay.
# The list is not random: actives were taken first. Their share in the collection is about 4.9%.
# STAT3 activator: increases IL-6 driven STAT3 reporter signal; U3A cells, IL-6 STAT3-luciferase reporter, luminescence; 100% = signal with IL-6 EC80 alone; activation (% of control), % at 5.6 µM; actives 0.91% (n = 190,000);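 active = activation above the screen-wide mean of compound activation plus 3 SD, cut at about 130% in these data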;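 note: 0% = background luminescence of wells with medium and substrate only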
#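 Detection: reporter luminescence signal / Assay system: STAT1-lacking human U3A cells, STAT3 luciferase reporter / Incubation: compound pre-incubation 1 h before IL-6, then 6 h stimulation at 37 °C / Control set: IL-6-only high control / Read-out: % activation relative to IL-6 control / Probe or stimulus: Interleukin-6, 33 ng/mL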
# STAT1 activator: increases IFN-gamma driven STAT1 reporter signal; NIH 3T3 STAT1-luciferase reporter, luminescence; 100% = IFN-gamma alone, no compound; actives 2.6% (n = 200,000); AID 932; activation (% of control), % at 5.5 µM;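 active = activation above the screen-wide mean activation plus 3 SD, cut at about 130% in these data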;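 note: raw ratio to IFN-gamma control signal so 100% means no change and 0% no light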
# STAT1 inh: inhibitors of IFN-gamma induced STAT1 signaling. NIH 3T3 STAT1-luciferase reporter, luminescence. inhibition, % at 5.5 µM. actives 0.35% (n = 200,000);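 active = inhibition above a set limit, the mean inhibition across all tested compounds plus 3 SD, cut at about 34% in these data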;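 note: 0% = IFN-gamma with DMSO and 100% = IFN-gamma with 300 µM nifuroxazide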
# NF-kB expr up: compounds increasing NF-kB expression in human neuronal cells | NF-kB reporter expression; stronger effect = higher value | fold change at 12.5 µM | actives 1.6% (n = 190,000); in the data active = fold change above about 3.3
# STAT3 blocker: STAT3 signaling inhibition. U3A cells, IL-6 STAT3-luciferase reporter, luminescence; host cell line lacks STAT1. inhibition, % at 5.5 µM. actives 0.89% (n = 190,000);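 active = inhibition above the mean inhibition across all screened compounds plus 3 SD, cut at about 44% in these data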;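 note: 0% = DMSO only wells and 100% = 100 µM nifuroxazide control wells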
# APP 5'UTR act: activates APP 5'UTR luciferase reporter | activation, % at 2 µM | SH-SY5Y APP 5'UTR luciferase reporter, luminescence; zero percent = DMSO vehicle wells | actives 1% (n = 190,000) | AID 1276;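 active = activation above a set limit, based on mean plus 3 SD of controls, cut at about 140% in these data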
# * hit, by the source's call; · = no result given.
SMILES,STAT3 activator,STAT1 activator,STAT1 inh,NF-kB expr up,STAT3 blocker,APP 5'UTR act
Cc1nn(-c2ccccc2)c(C)c1/C=N/NC(=O)CSc1nnc(SCc2cccc3ccccc23)s1,104,102,1,1.2,-8,6
COc1ccc(-c2nc(-c3ccncc3)no2)cc1OC,117,132*,-32,1.1,-16,78
O=C1CCCCCCC1Sc1ccccc1[N+](=O)[O-] (stereo not drawn),100,94,6,0.95,4,27
Cc1ccc(N/C=C/C(=O)c2cccs2)cc1C,46,50,53*,6.6*,66*,170*
CN(C)CC(C)(C)CNC(=O)CC1C(=O)NCCN1Cc1ccc(-c2ccccc2)cc1 (stereo not drawn),106,106,-8,1.1,-2,-3
Cc1nn(C(C)C(=O)NCc2cccs2)c(C)c1[N+](=O)[O-] (stereo not drawn),93,102,-4,1,10,-3
c1cn2cc(-c3ccc4c(c3)OCO4)nc2s1,85,141*,-45,6.1*,24,149*
COc1cccc(C(=O)Oc2ccccc2/C=C\C(=O)c2cc3ccccc3o2)c1,105,97,4,21*,-3,61
Clc1ccc(-c2ccc(/C=N/Nc3nncc(-c4ccccc4)n3)o2)cc1,102,106,-7,1.2,-2,3
CCCNC(=O)c1cc2nc(-c3ccccc3)cc(C(F)(F)F)n2n1,81,100,-5,1.1,26,-34
Cc1cccnc1NC(=O)c1c(O)c2ccccc2n(C)c1=O,133*,105,-5,1.1,-39,-3
NNC(=O)c1cc2cc3ccccc3nc2s1,99,136*,-41,1.6,12,4
CO/N=C\CC(=O)Nc1ccc(Cl)cc1Cl,101,106,-8,1.1,4,-1
Cc1cc(N2CCOCC2)ccc1/C=C1/SC(=O)NC1=O,138*,152*,-58,5.3*,-42,37
CN(C)c1ccc(N=Cc2nc(-c3ccccc3)oc2OC(=O)c2cccc(Cl)c2)cc1,94,129*,-32,3.4*,10,135
Clc1ccc(-c2nnc(-c3ccco3)o2)cc1,86,144*,-48,2.3,19,91
Nc1nc(CN2CCN(c3ccccc3F)CC2)nc(N2CCCc3ccccc32)n1,100,102,-2,1,0,11
O=C(NCC1CCCO1)C1CC(=O)N(C2CCCC2)C1 (stereo not drawn),100,105,-5,1.3,-3,-10
Clc1ccc(OCc2nnc(-c3ccccc3Br)o2)c(Cl)c1,101,126,-29,4*,2,51
O=Cc1c(-c2ccc(F)cc2)nc2ccccn12,90,101,-3,0.93,13,9
Cc1nc(NC(=O)c2ccc(F)cc2)nc2cc3c(cc12)OCO3,100,110,-12,0.77,5,9
c1ccc(SCCOCCn2cncn2)cc1,95,95,6,1.6,8,21
O=C(Nc1ccccc1Cl)c1cccc(NS(=O)(=O)c2ccccc2)c1,85,103,-3,1,24,6
COc1nc(-c2ccc(Cl)cc2)ccc1-c1noc(-c2ccco2)n1,98,102,-3,1.3,3,1
c1cncc(-c2nc(NCc3ccco3)c3ccccc3n2)c1,125,104,-4,0.8,-26,-4
SMILES,STAT3 activator,STAT1 activator,STAT1 inh,NF-kB expr up,STAT3 blocker,APP 5'UTR act
c1ccc(N2CCN(c3nc4cc5c(cc4s3)OCO5)CC2)cc1,66,146*,-50,3.8*,41,80
O=C(NCCc1ccccc1)c1ccccc1NC(=O)C1CCCO1 (stereo not drawn),101,134*,-36,3.4*,-1,158*
O=C(N/N=C/C(Br)=C\c1ccccc1)c1n[nH]c2c1CCC2,142*,129*,-32,8.3*,-50,-96
C=CCOc1c(CNc2cccc(C(=O)O)c2)cccc1OC,119,145*,-49,1.9,-14,56
Cc1cc(C)c2c(c1)NC(c1cc3c(cc1Br)OCO3)C1CC=CC21 (stereo not drawn),103,101,-1,1,-3,5
CC1(C)CC(c2nc(-c3ccc(Br)cc3)cs2)CCS1 (stereo not drawn),100,93,8,1.3,-5,5
CCc1ccc(NC(=O)C(=O)NCC2CCCO2)cc1 (stereo not drawn),93,131*,-34,2.5,11,114
